Assay outcomes deposited in PubChem by several laboratories.
HDAC3 inh: human HDAC3 inhibition; AID 2718; inhibition, % at 8.3 µM; O15379; actives 0.15% (n = 320,000); recombinant HDAC3, fluorogenic peptide/trypsin coupled, fluorescence; in the data active means inhibition above about 26%, passing the limit was not always enough
SENP1 FRET inh: SENP1 (human) catalytic domain inhibition | recombinant SENP1 catalytic domain, CyPet-SUMO1-YPet FRET cleavage | inhibition, % at 10 µM | actives 0.21% (n = 360,000) | Q9P0U3 | AID 624204;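 active means inhibition at least 30% at 10 µM, raw YFP signal under a set limit, fluorescence ratio 0.5 to 1.5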;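 further: 0% = enzyme with DMSO and 100% = no enzyme wells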
Target sequence (Q9P0U3 419-644 limits assumed): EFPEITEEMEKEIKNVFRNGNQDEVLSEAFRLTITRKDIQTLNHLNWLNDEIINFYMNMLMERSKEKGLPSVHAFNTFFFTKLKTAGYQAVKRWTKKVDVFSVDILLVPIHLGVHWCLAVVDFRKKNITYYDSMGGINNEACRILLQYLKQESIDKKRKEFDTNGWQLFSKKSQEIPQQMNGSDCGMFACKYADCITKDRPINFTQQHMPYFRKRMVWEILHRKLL
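System: Recombinant human SENP1 catalytic domain, His6-tagged | Incubation: Enzyme reaction for 50 min at room temperature, dark | Medium: Tris pH 8 with BME, BSA, NP40 and catalase | Also added: 25 nM SUMO1 FRET substrate | Compound: 10 µM single point, 0.5% DMSO | Measured by: FRET fluorescence in CFP and YFP emission channels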
CTSL1 counter: counter-screen for PFM18AAP inhibitors: inhibitors of F. hepatica cathepsin L1; recombinant F. hepatica cathepsin L1, Z-Leu-Arg-MCA fluorescence; inhibition, % at 5.96 µM; actives 0.49% (n = 300,000); AID 1906;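 active means inhibition above the mean of all tested compounds plus 3 SD, set per screening campaign, cut at about 17% in these data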;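 further: 0% = plate median of test compound wells and 100% = 1 µM Z-Phe-Ala-diazomethylketone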
PfM18AAP inh: blocks P. falciparum M18 aspartyl aminopeptidase. recombinant PfM18AAP, H-Glu-NHMec fluorogenic cleavage. AID 1822. inhibition, % at 7.35 µM. actives 1.2% (n = 290,000);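 active means inhibition above the campaign mean inhibition over all tested compounds plus 3 SD, cut at about 28% in these data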;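 further: 0% = plate median of test compound wells and 100% = 2 mM ZnCl2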
GAA850 FXN act: increases GAA850 frataxin promoter reporter activity; activation, % at 6 µM; actives 0.56% (n = 360,000); HEK293 lucGAA850 FXN promoter luciferase reporter, 24 h; percent of 10 µM SAHA response;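 active means activation above the average of all compounds screened plus 3 SD, cutoff fixed separately per campaign, cut at about 7.5% in these data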;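 further: 0% = DMSO wells and 100% = 10 µM SAHA wells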
AHR act: activates the human aryl hydrocarbon receptor; activation, % at 5 µM; actives 2.5% (n = 320,000); AHR-responsive luciferase reporter cells, luminescence; P35869; in the data active means activation above about 47%;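 further: 0% = vehicle wells and 100% = reference agonist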
Starred values were filed as active, the others as inactive. Sampled rows, rich in hits. Any-hit rate of the full collection: about 4.2%.

C/C(=C\c1ccccc1)C(=O)NCCc1ccccc1 was read as HDAC3 inh -8, SENP1 FRET inh 0, CTSL1 counter 0, PfM18AAP inh -1, GAA850 FXN act 3 and AHR act 1.
Screening CCOc1ccccc1C1C(C#N)=C(N)Oc2cc(N)ccc21 (centres undefined) returned HDAC3 inh -6, SENP1 FRET inh -26, CTSL1 counter 1, PfM18AAP inh 28*, GAA850 FXN act -1 and AHR act -3.
COc1ccc(NC(=O)CN(C)C(=O)/C=C/c2cn(-c3ccccc3)nc2-c2ccc(C)cc2)cc1 was read as HDAC3 inh -5, SENP1 FRET inh -3, CTSL1 counter 20*, GAA850 FXN act -1 and AHR act 4.
Screening O=C(N/N=C/c1cccs1)c1c[nH]c2ccccc12 returned HDAC3 inh 6, SENP1 FRET inh 0, CTSL1 counter 4, PfM18AAP inh -66, GAA850 FXN act 1 and AHR act 154*.
Screening N#Cc1nc(COc2ccc(Cl)cc2)oc1N1CCCCCC1 returned HDAC3 inh 4, SENP1 FRET inh 0, CTSL1 counter 60*, PfM18AAP inh -4, GAA850 FXN act -1 and AHR act 0.
Screening CC(C)Cc1ccc(CN2CCCC(NC(=O)CSc3nncn3C)C2)cc1 (centres undefined) returned HDAC3 inh 5, SENP1 FRET inh 0, CTSL1 counter -4, PfM18AAP inh 2, GAA850 FXN act -1 and AHR act 3.
Screening COc1ccc(NS(=O)(=O)c2cccc(C(=O)N3CCN(S(=O)(=O)c4ccccc4)CC3)c2)cc1 returned SENP1 FRET inh 1 and GAA850 FXN act -1.
For CN=c1scc(C)n1/N=C/c1cc(Br)c(O)c(OC)c1 the results were HDAC3 inh 4, SENP1 FRET inh -70, CTSL1 counter 4, PfM18AAP inh 28*, GAA850 FXN act 2 and AHR act 34.
Screening O=C(Nc1c(F)cccc1F)c1ccc(-n2cncn2)nc1 returned HDAC3 inh 2, SENP1 FRET inh -2, CTSL1 counter -1, PfM18AAP inh 0, GAA850 FXN act -1 and AHR act -2.
`NCCSc1c(-c2ccc(Cl)cc2)[nH]c2ccccc12` gave HDAC3 inh 2, SENP1 FRET inh -11, CTSL1 counter 1, PfM18AAP inh 0, GAA850 FXN act -1 and AHR act 48*.
For COc1ccc(OC)c(NC(=O)c2cnc3n(c2=O)CCS3)c1 the results were HDAC3 inh -1, SENP1 FRET inh 0, CTSL1 counter 3, PfM18AAP inh -7, GAA850 FXN act 2 and AHR act 50*.
`C(=C\c1nnc2c3ccccc3ncn12)/c1ccccc1` gave HDAC3 inh 0, SENP1 FRET inh 2, CTSL1 counter -2, PfM18AAP inh -9, GAA850 FXN act 3 and AHR act 67*.
For CN1C(=O)/C(=C/c2ccccc2OCc2cccc(F)c2)N(C)C1=S the results were HDAC3 inh -2, SENP1 FRET inh -97, CTSL1 counter 2, PfM18AAP inh 7, GAA850 FXN act 0 and AHR act 50*.
Nn1c(SCC(=O)NCCCc2ccccc2)nnc1-c1cccnc1 was read as HDAC3 inh -3, SENP1 FRET inh 5, CTSL1 counter -1, PfM18AAP inh 7, GAA850 FXN act 0 and AHR act 2.
`c1ccc2c(Nc3nnc(-c4ccncc4)s3)cccc2c1` gave HDAC3 inh 6, SENP1 FRET inh -2, CTSL1 counter 2, PfM18AAP inh 3, GAA850 FXN act 3 and AHR act 63*.
For CNC(=O)c1c(NC(=O)c2ccc(S(=O)(=O)N3CCCC3)cc2)sc2c1CCN(C(C)C)C2 the results were HDAC3 inh 7, CTSL1 counter 1, PfM18AAP inh 32* and AHR act 3.
`N#C/C(=C\C1=C(N2CCOCC2)C(=C/c2cccc([N+](=O)[O-])c2)/CC1)C(=O)Nc1ccccc1F` gave HDAC3 inh -1, SENP1 FRET inh 82, CTSL1 counter 0, PfM18AAP inh -5, GAA850 FXN act 3 and AHR act 0.
O=C(N/N=C\c1cc2c(cc1Cl)OCO2)c1cccs1 was read as HDAC3 inh 5, SENP1 FRET inh 1, CTSL1 counter 1, PfM18AAP inh 2, GAA850 FXN act 2 and AHR act 78*.
Screening O=C1C=C(c2ccccc2)C[C@H](c2cccs2)[C@H]1n1nnc([N+](=O)[O-])n1 returned HDAC3 inh 8, SENP1 FRET inh -1, CTSL1 counter 33*, PfM18AAP inh 10, GAA850 FXN act -3 and AHR act 0.
COc1ccccc1N(CC(=O)NC1CCCC1)C(=O)CCC(=O)Nc1ccccn1 was read as HDAC3 inh -1, SENP1 FRET inh -2, CTSL1 counter -6, PfM18AAP inh 1, GAA850 FXN act 2 and AHR act -2.
For Cc1[nH]c2ccccc2c1/C=N\NC(=O)CNc1ccc2c(c1)OCO2 the results were HDAC3 inh -7, SENP1 FRET inh 0, CTSL1 counter 1, PfM18AAP inh 14, GAA850 FXN act 0 and AHR act 68*.
For O=C(CCN1C(=O)S/C(=C\c2ccccc2)C1=O)N1CCCCC1 the results were HDAC3 inh 2, SENP1 FRET inh -1, CTSL1 counter 0, PfM18AAP inh 3, GAA850 FXN act 2 and AHR act 2.
CCN1/C(=C2/OC(=S)N(C)C2=O)Sc2ccccc21 was read as SENP1 FRET inh -29, PfM18AAP inh -9 and GAA850 FXN act -1.
Screening NC(Cc1ccc(Cl)cc1)c1csc(NC(=O)Nc2ccccc2-c2ccccc2)n1 (centres undefined) returned SENP1 FRET inh 0 and GAA850 FXN act -2.
COc1ccc2nc(NNC(=O)c3cc(=O)c4ccccc4o3)sc2c1 was read as HDAC3 inh 8, SENP1 FRET inh 30, CTSL1 counter -2, PfM18AAP inh 9, GAA850 FXN act -2 and AHR act 73*.
For COc1ccc(C(=O)NNC(=O)c2ccccn2)cc1 the results were HDAC3 inh -3, SENP1 FRET inh 7, CTSL1 counter -1, PfM18AAP inh -4, GAA850 FXN act -12 and AHR act -7.
O=C(O)CN1C(=O)C(=O)N(Cc2ccccc2F)C1=O was read as HDAC3 inh -2, SENP1 FRET inh 1, CTSL1 counter 1, PfM18AAP inh -3, GAA850 FXN act 0 and AHR act -1.
COc1cc2c(cc1OC)/C(=C/c1ccc(Cl)cc1)C(=O)OC2 was read as HDAC3 inh 2, SENP1 FRET inh -1, CTSL1 counter 0, PfM18AAP inh 7, GAA850 FXN act 3 and AHR act 59*.
Screening Cc1ccc2nc(SCC(=O)Nc3ccc(F)cc3F)[nH]c2c1 returned HDAC3 inh 7, SENP1 FRET inh -1, CTSL1 counter -1, PfM18AAP inh -5, GAA850 FXN act 3 and AHR act 71*.
For COCCn1c(SCc2cc(=O)n3cc(C)ccc3n2)nc2ccccc2c1=O the results were HDAC3 inh -9, CTSL1 counter 1, PfM18AAP inh -12 and AHR act 0.
